In the library only some 2.3% were active in any assay of this set; here they are far more common.
PAX8 inh HTS: inhibitors of PAX8 transcriptional activity in RMG-I cells. RMG-I TPO-luciferase reporter, SteadyGlo, 24 h. inhibition, % at 12.6 µM. 1.2% of 360,000 active;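 active = mean replicate inhibition at least 60% with every replicate also reaching 60%; inconclusive = only one of the two criteria is met; inactive = mean below 60% and not all replicates reaching 60%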;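 also: luciferase light reporting Pax8 driven TPO promoter activity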
Env fusion inh: HIV envelope-mediated fusion inhibition. HeLa-JRFL Env/CEM21 cell fusion, luciferase. inhibition, % at 12.3 µM. 1.1% of 360,000 active;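 active = mean replicate inhibition score of at least 50 and every replicate individually at or above 50; inconclusive = only one of the two criteria met; inactive = mean below 50 and not all replicates reaching 50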
FN deposit inh: fibronectin deposition inhibition | AH1F fibroblasts, Alexa488-fibronectin deposition fluorescence, overnight | inhibition, % at 12.6 µM | 0.086% of 350,000 active | AID 743247;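 active = mean inhibition across replicates of 30% or more, regardless of how many single replicates reach that level; inconclusive = mean under 30% yet at least half of replicates reach 30%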
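Assay system: AH1F fibroblast monolayer, labelled fibronectin deposition. Amount: 10000 cells per well. Also added: labelled fibronectin 24 nM. Compound: single-point pinned compound. Incubation: cell attachment 1 h, compound and FN exposure overnight. Detection: fluorescence after three HBSS washes, excitation 485 nm, emission 525 nm. Read-out: inhibition of fibronectin deposition signal.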
PGC1a acetyl inh: modulators of PGC1a acetylation; U2OS PGC1a acetylation, AlphaScreen anti-acetyl-lysine; with virally co-expressed GCN5 acetyltransferase; inhibition, % at 15.6 µM; 0.17% of 350,000 active; AID 651687;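 active = every replicate shows inhibition of at least 40%; inconclusive = mean inhibition at least 40% but some replicate below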
EWS-Fli inh: inhibitors of EWS/Fli oncoprotein transcriptional activity. A673 NR0B1-luciferase reporter, viability-normalised. inhibition, % at 12.6 µM. 0.67% of 350,000 active;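 active = mean inhibition of at least 50% after viability correction, with every replicate also passing that limit; inconclusive = mean reaches 50% but only one of two replicates passes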;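 also: firefly luciferase signal divided by Alamar Blue viability fluorescence both relative to DMSO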
F508del corr: CFTR F508del correction in bronchial cells; 0.36% of 350,000 active; CFBE cells, YFP halide quenching; stimulated with forskolin plus potentiator P3; % fluorescence drop versus neutral controls; AID 720511; activity (quench increase), % at 7.58 µM;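 active = mean added fluorescence quench of at least 8% versus neutral control, with both replicates also reaching 8%; inconclusive = only one of the mean or replicate conditions met; inactive = mean below 8% and not both replicates reaching 8%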;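 also: cells transiently co-express mutant CFTR-F508del with the halide-sensitive YFP; corrector assay measuring rescue of mutant channel to the surface after 24 h compound exposure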
Hits are given with their value; i = inactive; ? = inconclusive; nt = no result shown.

SMILES | PAX8 inh HTS | Env fusion inh | FN deposit inh | PGC1a acetyl inh | EWS-Fli inh | F508del corr
C[C@H]1CCCCO[C@@H](CN(C)C(=O)NC2CCCCC2)[C@@H](C)CN([C@@H](C)CO)C(=O)c2cc(NC(=O)Nc3ccc(C(F)(F)F)cc3)ccc2O1 | 87.9 | i | nt | i | i | i
CC(C)n1c(SCC(=O)Nc2nc3c(s2)CCCC3)nc2c1c(=O)n(C)c(=O)n2C | i | 87.5 | i | i | nt | nt
CCS(=O)(=O)Nc1ccc2c(c1)C(=O)N(C)C[C@H](OC)[C@@H](C)CN(C(C)=O)[C@H](C)CO2 | nt | i | i | i | i | i
C[C@H]1CN([C@@H](C)CO)S(=O)(=O)c2ccc(/C=C/c3ccccc3)cc2O[C@H]1CN(C)C | nt | i | i | i | i | i
O=C(CC1CC1)Nc1ccc2c(c1)[C@@H]1C[C@H](CC(=O)N3CCOCC3)O[C@@H](CO)[C@@H]1O2 | i | nt | i | i | i | i
C[C@@H]1CN([C@H](C)CO)C(=O)c2cc(NC(=O)Nc3ccc(F)cc3)ccc2O[C@@H](C)CCCCO[C@H]1CN(C)S(=O)(=O)c1ccc(F)cc1 | 85.6 | i | i | i | i | i
COc1ccc(NC(=O)N(C)C[C@@H]2Oc3ccc(NS(=O)(=O)c4ccc(Cl)cc4)cc3C(=O)N([C@@H](C)CO)C[C@@H]2C)cc1 | nt | i | i | i | i | i
COc1ccc(C(C(=O)NC2CCCC2)N(C(=O)c2ccco2)c2ccc(OC)c(OC)c2)cc1 (stereo not drawn) | i | i | i | i | nt | nt
O=C1CN(Cc2ccc(F)cc2)C[C@@H]2[C@@H](c3ccc(Br)cc3)[C@@H](CO)N12 | 72.5 | nt | nt | i | i | i
CCCC#Cc1ccc([C@H]2[C@H]3CN(S(=O)(=O)Cc4ccccc4)CCCCN3[C@H]2CO)cc1 | 106.4 | nt | nt | i | i | i
CC(=O)N(C)C[C@@H]1[C@@H](c2ccc(C3=CCCCC3)cc2)[C@@H](CO)N1CC1CC1 | i | nt | i | i | i | i
C/C(=N\NC(=O)c1ccccc1)c1ccc(N2CCCCC2)cc1 | i | nt | i | i | i | i
Cc1nnc(-c2ccccc2)c(=O)n1/N=C/c1c(O)ccc2ccccc12 | nt | nt | nt | 64.5 | nt | nt
Cc1ccc(S(=O)(=O)N(C)C[C@H]2OCCCC[C@H](C)Oc3ccc(N(C)C)cc3C(=O)N([C@H](C)CO)C[C@H]2C)cc1 | i | i | i | i | i | i
C[C@@H]1CCCCO[C@H](CN(C)Cc2ccc(Cl)c(Cl)c2)[C@H](C)CN([C@@H](C)CO)C(=O)c2cc(NC(=O)Nc3ccccc3)ccc2O1 | 82 | i | i | i | i | i
Cc1ccc(-c2ccc3c(c2)O[C@@H](CN(C)C(=O)Nc2ccccc2)[C@@H](C)CN([C@@H](C)CO)S3(=O)=O)cc1 | i | i | i | i | i | i
COc1ccc(OC)c2sc(N(CCN(C)C)C(=O)/C=C/c3cccs3)nc12 | 79 | i | i | nt | nt | i
CCCCC(=O)Nc1ccc(NC(=O)c2cccs2)cn1 | nt | nt | nt | 49 | nt | nt
Cc1cc(NC(=O)CCCS(=O)(=O)c2nc(-c3cccs3)cc(C(F)(F)F)n2)no1 | 106 | i | i | i | nt | nt
COc1ccc(CN(C)C[C@H]2OCCCC[C@@H](C)Oc3ccc(NC(=O)CCC(F)(F)F)cc3C(=O)N([C@@H](C)CO)C[C@@H]2C)cc1 | i | i | nt | i | i | i
CC(C)NC(=O)Nc1ccc2c(c1)C(=O)N([C@@H](C)CO)C[C@H](C)[C@@H](CN(C)Cc1ccc(C(F)(F)F)cc1)OCCCC[C@@H](C)O2 | i | i | i | i | i | i
C[C@H]1CN([C@@H](C)CO)C(=O)c2cc(NS(=O)(=O)c3ccc(Cl)cc3)ccc2O[C@@H]1CN(C)S(=O)(=O)c1ccc(F)cc1 | i | i | nt | i | i | i
COc1ccc2[nH]c(C(=O)N/N=C/c3ccccc3OC)cc2c1 | i | i | i | i | i | i
c1coc(-c2nc3ccccc3s2)c1 | i | i | i | i | i | 11
O=C1CN(S(=O)(=O)Cc2ccccc2)C[C@@H]2[C@@H](c3ccc(C#Cc4ccc(F)cc4)cc3)[C@H](CO)N12 | i | nt | nt | i | i | i
CCOc1ccc2ccccc2c1/C=N\NC(=O)c1ccc([N+](=O)[O-])cc1 | i | i | i | i | i | i
COc1ccc(-n2c(-c3ccc(Br)cc3)c[n+]3c2CCc2ccccc2-3)cc1 | 79.2 | i | i | nt | i | i

Source: PubChem
